According to the RNAGym collection of RNA variant scans (doi:10.1038/s41586-018-0170-7):

B1: tRNA (parent)
chain: GUUCCGUUGGCGUAAUGGUAACGCGUCUCCCUCCUAAGGAGAAGACUGCGGGUUCGAGUCCCGUACGGAACG

Variants of: B1
Assay: yeast fitness, log relative to wild type (ln ratio); higher = fitter; tRNA-Arg(CCU), competitive growth, 37 C, 1 M NaCl
In short: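 Fitness is the natural log of a genotype's generation count divided by that of the wild type. A combinatorial library of tRNA-Arg(CCU) variants sat on a HIS3 centromeric plasmid in BY4742 lacking the chromosomal gene, from two independent transformations. Pools grew 4 generations in SC-HIS at 30 °C, then ~6.5 generations (~26.5 h) in SC-HIS 1M NaCl at 37 °C, with three outputs per input. Generations came from OD-scaled log2 output/input frequency, inverse-variance weighted across replicates, with variants counted by 125 bp paired-end Illumina sequencing.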

Compared with U2G C46U A69G A70U C71U, U2G G6A A43C C46U C71U is higher in “yeast fitness (ln)” value: -0.191 for the first, -0.151 for the second.

First: U2G G6A C46U C66U A70U C71U
Second: U2G C46U C66A A69G A70U C71U
The “yeast fitness (ln)” value of the first is higher: -0.0272 for the first, -0.34 for the second.

Going from U2G G6A C27U A43C C66A C71U to U2G G6A C46U, the “yeast fitness (ln)” value rises from -0.2 to -0.0244.

Going from U2G G6A C27U C46U C66A C71U to U2G G6A C27U C46U C66A A69G A70G, the “yeast fitness (ln)” value rises from -0.213 to -0.134.

Compared with U2G G6A C27U C46U C66A A69G A70U, U2G G6A C46U C66U A69G A70G C71U is lower in “yeast fitness (ln)” value: -0.134 for the first, -0.188 for the second.

Going from U2G C46U C66U A69G A70U to U2G C46U C66U A69G A70G, the “yeast fitness (ln)” value falls from -0.0704 to -0.174.

Compared with U2G G6A A70G C71U, U2G G6A A43C C46U C66U A69G A70U is higher in “yeast fitness (ln)” value: -0.142 for the first, -0.0409 for the second.

Compared with U2G G6A A43C C46U C66U A69G A70G, U2G G6A C27U A43C C46U C66U A69G A70U is lower in “yeast fitness (ln)” value: -0.199 for the first, -0.292 for the second.

Going from U2G G6A C27U A43C C46U C66U A69G A70G to U2G G6A A43C C46U C66U A70U C71U, the “yeast fitness (ln)” value rises from -0.23 to -0.175.

Compared with U2G C27U C66A A70G, U2G C27U C66A A70U is higher in “yeast fitness (ln)” value: -0.128 for the first, -0.0765 for the second.

Compared with U2G G6A C27U C66U A69G A70U C71U, U2G G6A C27U A43C C46U C66U C71U is higher in “yeast fitness (ln)” value: -0.4 for the first, -0.282 for the second.

First: U2G G6A C27U C46U C66A A69G A70U C71U
Second: U2G C66A A70U C71U
The “yeast fitness (ln)” value of the first is lower: -0.385 for the first, -0.0556 for the second.

Compared with U2G C27U C66U A70U C71U, U2G G6A C27U C46U A69G A70G is higher in “yeast fitness (ln)” value: -0.281 for the first, -0.174 for the second.

Going from U2G G6A C27U C46U A69G A70U to U2G G6A C46U C66A A70U C71U, the “yeast fitness (ln)” value rises from -0.133 to -0.106.

First: U2G C66A A70G
Second: U2G C66A A70U
The “yeast fitness (ln)” value of the first is higher: -0.0918 for the first, -0.157 for the second.

Going from U2G G6A C27U C46U C66U A69G C71U to U2G G6A A43C C46U A69G A70U C71U, the “yeast fitness (ln)” value falls from -0.277 to -0.347.

First: U2G G6A C27U A43C C46U C66A A69G A70U C71U
Second: U2G C46U C66U A70U C71U
The “yeast fitness (ln)” value of the first is lower: -0.65 for the first, -0.28 for the second.

Going from U2G G6A C27U C66A C71U to U2G C27U C66A A70U C71U, the “yeast fitness (ln)” value rises from -0.216 to -0.195.

First: U2G G6A A43C C66U A70U
Second: U2G G6A A43C C66U A70G
The “yeast fitness (ln)” value of the first is higher: -0.0213 for the first, -0.147 for the second.

First: U2G G6A C27U C46U C66U A69G A70G C71U
Second: U2G G6A C27U A43C C66U A69G A70G C71U
The “yeast fitness (ln)” value of the first is higher: -0.216 for the first, -0.386 for the second.

Compared with U2G G6A C27U A43C C66A A70G C71U, U2G G6A A43C C46U A69G A70U is higher in “yeast fitness (ln)” value: -0.23 for the first, -0.123 for the second.

First: U2G G6A A43C C46U A69G A70G
Second: U2G C66U
The “yeast fitness (ln)” value of the first is lower: -0.169 for the first, -0.0538 for the second.

Compared with U2G C66A, U2G G6A A43C C46U C66A A69G A70U is lower in “yeast fitness (ln)” value: -0.0285 for the first, -0.0569 for the second.

Going from U2G C27U C66A A69G A70U C71U to U2G G6A C27U A43C C46U, the “yeast fitness (ln)” value rises from -0.431 to -0.0569.

Going from U2G C66U C71U to U2G G6A C27U C66A A70U C71U, the “yeast fitness (ln)” value falls from -0.181 to -0.244.

Compared with U2G G6A C27U C66U A70G C71U, U2G C27U C66U A69G is lower in “yeast fitness (ln)” value: -0.203 for the first, -0.231 for the second.

Going from U2G G6A C27U C46U C71U to U2G G6A A43C C46U C66A, the “yeast fitness (ln)” value falls from -0.128 to -0.141.

Compared with U2G G6A A43C C46U C66U, U2G G6A C27U C66U A69G C71U is lower in “yeast fitness (ln)” value: -0.147 for the first, -0.409 for the second.

Going from U2G G6A A43C C66U A69G C71U to U2G C27U C46U C66U A70U C71U, the “yeast fitness (ln)” value falls from -0.284 to -0.308.

Compared with U2G G6A C27U C66A A69G A70U C71U, U2G G6A C27U A69G A70G C71U is higher in “yeast fitness (ln)” value: -0.499 for the first, -0.245 for the second.

First: U2G G6A A43C A69G A70G
Second: U2G G6A A43C A69G A70U
The “yeast fitness (ln)” value of the first is lower: -0.185 for the first, -0.171 for the second.

Compared with U2G C27U C66U A70G C71U, U2G C71U is higher in “yeast fitness (ln)” value: -0.21 for the first, -0.0549 for the second.

Going from U2G G6A C27U C46U A69G A70G C71U to U2G G6A A43C C66U A70U C71U, the “yeast fitness (ln)” value falls from -0.194 to -0.49.

Compared with U2G G6A C27U C46U, U2G G6A C27U A43C A70G C71U is lower in “yeast fitness (ln)” value: -0.0462 for the first, -0.221 for the second.

First: U2G C46U
Second: U2G C66U A70U
The “yeast fitness (ln)” value of the first is lower: -0.0208 for the first, -0.00968 for the second.

Compared with U2G C66U A70G, U2G G6A C27U A69G A70U is lower in “yeast fitness (ln)” value: -0.0789 for the first, -0.151 for the second.

Going from U2G G6A C27U A69G A70G to U2G G6A C27U A43C C66U A69G C71U, the “yeast fitness (ln)” value falls from -0.193 to -0.35.

Going from U2G G6A C27U A43C C71U to U2G C66U A69G A70G C71U, the “yeast fitness (ln)” value falls from -0.197 to -0.204.

First: U2G G6A A43C A70G C71U
Second: U2G G6A A43C C46U C66U A69G A70G C71U
The “yeast fitness (ln)” value of the first is higher: -0.18 for the first, -0.229 for the second.

First: U2G C27U C71U
Second: U2G G6A C27U C46U C66U
The “yeast fitness (ln)” value of the first is higher: -0.0721 for the first, -0.206 for the second.

First: U2G G6A C27U C46U C66A
Second: U2G G6A C46U C66A A69G A70U
The “yeast fitness (ln)” value of the first is lower: -0.0567 for the first, -0.0517 for the second.

In the case of U2G G6A C27U A70U C71U, the “yeast fitness (ln)” value is reported as -0.144.
